Measured values taken from ChEMBL document CHEMBL3272128, “Antileukemic activity of derivatives of 1-phenyl-2,5-dimethyl-3,4-bis(hydroxymethyl)pyrrole bis(N-methylcarbamate)” (J Med Chem, 1977).

Tests used:
Mus musculus [1] = experiment: Toxicity in male CDF1 mouse allografted with mouse P388 cells assessed as survivors on day 5 at 25 mg/kg, ip using hydroxypropylcellulose suspension; assay type: organism-based; set-up: dose 25 mg/kg, route intraperitoneal; settings: in vivo
Procedure, shortened: (§1)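 Male CDF1 mice received an ip inoculation of P388 leukemia ascitic fluid. Dosing was ip in a hydroxypropylcellulose (Flucel) suspension, once daily for nine days, beginning 24 h after tumor implantation. Toxicity was scored as survivors recorded on the fifth day.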

Mus musculus [2] = experiment: Toxicity in male CDF1 mouse allografted with mouse P388 cells assessed as survivors on day 5 at 12.5 mg/kg, ip using hydroxypropylcellulose suspension; assay type: organism-based; set-up: dose 12.5 mg/kg, route intraperitoneal; settings: in vivo; procedure, shortened: as §1
P388 [3] = experiment: Antileukemic activity against mouse P388 cells allografted in male CDF1 mouse assessed as change in body weight at 50 mg/kg, ip using hydroxypropylcellulose suspension total 9 daily doses started 24 hrs after tumor inoculation; assay type: functional; settings: route intraperitoneal
Procedure, shortened: (§2)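 Male CDF1 mice were inoculated ip with P388 ascitic fluid. Compound was given ip as a Flucel (hydroxypropylcellulose) suspension, nine daily doses from 24 h after inoculation. Animal weight difference (T − C, g) was recorded on the fifth day.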

P388 [4] = experiment: Antileukemic activity against mouse P388 cells allografted in male CDF1 mouse assessed as change in body weight at 25 mg/kg, ip using hydroxypropylcellulose suspension total 9 daily doses started 24 hrs after tumor inoculation; assay type: functional; settings: route intraperitoneal; procedure, shortened: as §2
P388 [5] = experiment: Antileukemic activity against mouse P388 cells allografted in male CDF1 mouse assessed as change in body weight at 12.5 mg/kg, ip using hydroxypropylcellulose suspension total 9 daily doses started 24 hrs after tumor inoculation; assay type: functional; settings: route intraperitoneal; procedure, shortened: as §2
P388 [6] = experiment: Antileukemic activity against mouse P388 cells allografted in male CDF1 mouse assessed as tumor growth inhibition at 50 mg/kg, ip using hydroxypropylcellulose suspension total 9 daily doses started 24 hrs after tumor inoculation; assay type: functional; settings: route intraperitoneal
Procedure, shortened: (§3)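 Male CDF1 mice received P388 ascitic fluid ip, then ip doses in Flucel (hydroxypropylcellulose) suspension, nine daily, beginning 24 h after inoculation. Efficacy was median survival time as % T/C; values > 125 were considered significant.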

P388 [7] = experiment: Antileukemic activity against mouse P388 cells allografted in male CDF1 mouse assessed as tumor growth inhibition at 25 mg/kg, ip using hydroxypropylcellulose suspension total 9 daily doses started 24 hrs after tumor inoculation; assay type: functional; settings: route intraperitoneal; procedure, shortened: as §3
P388 [8] = experiment: Antileukemic activity against mouse P388 cells allografted in male CDF1 mouse assessed as tumor growth inhibition at 12.5 mg/kg, ip using hydroxypropylcellulose suspension total 9 daily doses started 24 hrs after tumor inoculation; assay type: functional; settings: route intraperitoneal; procedure, shortened: as §3
Mus musculus [9] = experiment: Toxicity in male CDF1 mouse allografted with mouse P388 cells assessed as survivors on day 5 at 50 mg/kg, ip using hydroxypropylcellulose suspension; assay type: organism-based; set-up: dose 50 mg/kg, route intraperitoneal; settings: in vivo; procedure, shortened: as §1
P388 [10] = experiment: Antileukemic activity against mouse P388 cells allografted in male CDF1 mouse assessed as tumor growth inhibition at 50 mg/kg, ip using saline as vehicle total 9 daily doses started 24 hrs after tumor inoculation; assay type: functional; settings: route intraperitoneal
Procedure, shortened: (§4)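 P388 ascitic fluid was given ip to male CDF1 mice. Treatment was ip in saline, nine daily doses from 24 h post-inoculation. Median survival time was expressed as % T/C, and % T/C > 125 was considered significant.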

P388 [11] = experiment: Antileukemic activity against mouse P388 cells allografted in male CDF1 mouse assessed as tumor growth inhibition at 25 mg/kg, ip using saline as vehicle total 9 daily doses started 24 hrs after tumor inoculation; assay type: functional; settings: route intraperitoneal; procedure, shortened: as §4
P388 [12] = experiment: Antileukemic activity against mouse P388 cells allografted in male CDF1 mouse assessed as tumor growth inhibition at 12.5 mg/kg, ip using saline as vehicle total 9 daily doses started 24 hrs after tumor inoculation; assay type: functional; settings: route intraperitoneal; procedure, shortened: as §4
Mus musculus [13] = experiment: Toxicity in male CDF1 mouse allografted with mouse P388 cells assessed as survivors on day 5 at 25 mg/kg, ip using saline as vehicle; assay type: organism-based; set-up: dose 25 mg/kg, route intraperitoneal; settings: in vivo
Procedure, shortened: (§5)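 P388 leukemia ascitic fluid was implanted ip into male CDF1 mice. Compound was given ip in saline vehicle as nine daily doses, starting 24 h post-inoculation. Survivor counts were taken on day 5.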

Mus musculus [14] = experiment: Toxicity in male CDF1 mouse allografted with mouse P388 cells assessed as survivors on day 5 at 12.5 mg/kg, ip using saline as vehicle; assay type: organism-based; set-up: dose 12.5 mg/kg, route intraperitoneal; settings: in vivo; procedure, shortened: as §5
P388 [15] = experiment: Antileukemic activity against mouse P388 cells allografted in male CDF1 mouse assessed as change in body weight at 50 mg/kg, ip using saline as vehicle total 9 daily doses started 24 hrs after tumor inoculation; assay type: functional; settings: route intraperitoneal
Procedure, shortened: (§6)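 In male CDF1 mice bearing ip-inoculated P388 ascitic fluid, drug was given ip in saline vehicle, once daily for nine doses starting 24 h after inoculation. Body weight difference, treated minus control (g), was recorded on day 5.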

P388 [16] = experiment: Antileukemic activity against mouse P388 cells allografted in male CDF1 mouse assessed as change in body weight at 25 mg/kg, ip using saline as vehicle total 9 daily doses started 24 hrs after tumor inoculation; assay type: functional; settings: route intraperitoneal; procedure, shortened: as §6
P388 [17] = experiment: Antileukemic activity against mouse P388 cells allografted in male CDF1 mouse assessed as change in body weight at 12.5 mg/kg, ip using saline as vehicle total 9 daily doses started 24 hrs after tumor inoculation; assay type: functional; settings: route intraperitoneal; procedure, shortened: as §6
Mus musculus [18] = experiment: Toxicity in male CDF1 mouse allografted with mouse P388 cells assessed as survivors on day 5 at 50 mg/kg, ip using saline as vehicle; assay type: organism-based; set-up: dose 50 mg/kg, route intraperitoneal; settings: in vivo; procedure, shortened: as §5
P388 [19] = experiment: Antileukemic activity against mouse P388 cells allografted in female CDF1 mouse assessed as tumor growth inhibition at 100 mg/kg, ip using hydroxypropylcellulose suspension total 9 daily doses started 24 hrs after tumor inoculation; assay type: functional; settings: route intraperitoneal
Procedure, shortened: (§7)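 P388 ascitic fluid was inoculated ip into female CDF1 mice. Dosing was ip in a Flucel (hydroxypropylcellulose) suspension, given daily for nine doses beginning 24 h post-inoculation. Activity was median survival time expressed as % T/C, with % T/C > 125 taken as significant.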

P388 [20] = experiment: Antileukemic activity against mouse P388 cells allografted in female CDF1 mouse assessed as tumor growth inhibition at 50 mg/kg, ip using hydroxypropylcellulose suspension total 9 daily doses started 24 hrs after tumor inoculation; assay type: functional; settings: route intraperitoneal; procedure, shortened: as §7
P388 [21] = experiment: Antileukemic activity against mouse P388 cells allografted in female CDF1 mouse assessed as tumor growth inhibition at 25 mg/kg, ip using hydroxypropylcellulose suspension total 9 daily doses started 24 hrs after tumor inoculation; assay type: functional; settings: route intraperitoneal; procedure, shortened: as §7
P388 [22] = experiment: Antileukemic activity against mouse P388 cells allografted in female CDF1 mouse assessed as change in body weight at 6.25 mg/kg, ip using hydroxypropylcellulose suspension total 9 daily doses started 24 hrs after tumor inoculation; assay type: functional; settings: route intraperitoneal
Procedure, shortened: (§8)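 Female CDF1 mice got P388 ascitic fluid ip. Test agent was given ip as a Flucel (hydroxypropylcellulose) suspension, nine daily doses starting 24 h after tumor inoculation. Read-out was the treated minus control animal weight difference (T − C, g), recorded on day 5.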

Mus musculus [23] = experiment: Toxicity in female CDF1 mouse allografted with mouse P388 cells assessed as survivors on day 5 at 200 mg/kg, ip using hydroxypropylcellulose suspension; assay type: organism-based; set-up: dose 200 mg/kg, route intraperitoneal; settings: in vivo
Procedure, shortened: (§9)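 Female CDF1 mice were inoculated ip with P388 leukemia ascitic fluid. Test agent was suspended in hydroxypropylcellulose (Flucel) and given ip as nine daily doses, starting 24 h after tumor inoculation. Survivors were counted on day 5 as the toxicity read-out.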

Mus musculus [24] = experiment: Toxicity in female CDF1 mouse allografted with mouse P388 cells assessed as survivors on day 5 at 50 mg/kg, ip using hydroxypropylcellulose suspension; assay type: organism-based; set-up: dose 50 mg/kg, route intraperitoneal; settings: in vivo; procedure, shortened: as §9
Mus musculus [25] = experiment: Toxicity in female CDF1 mouse allografted with mouse P388 cells assessed as survivors on day 5 at 25 mg/kg, ip using hydroxypropylcellulose suspension; assay type: organism-based; set-up: dose 25 mg/kg, route intraperitoneal; settings: in vivo; procedure, shortened: as §9
P388 [26] = experiment: Antileukemic activity against mouse P388 cells allografted in female CDF1 mouse assessed as change in body weight at 200 mg/kg, ip using hydroxypropylcellulose suspension total 9 daily doses started 24 hrs after tumor inoculation; assay type: functional; settings: route intraperitoneal; procedure, shortened: as §8
P388 [27] = experiment: Antileukemic activity against mouse P388 cells allografted in female CDF1 mouse assessed as change in body weight at 100 mg/kg, ip using hydroxypropylcellulose suspension total 9 daily doses started 24 hrs after tumor inoculation; assay type: functional; settings: route intraperitoneal; procedure, shortened: as §8
P388 [28] = experiment: Antileukemic activity against mouse P388 cells allografted in female CDF1 mouse assessed as change in body weight at 50 mg/kg, ip using hydroxypropylcellulose suspension total 9 daily doses started 24 hrs after tumor inoculation; assay type: functional; settings: route intraperitoneal; procedure, shortened: as §8
P388 [29] = experiment: Antileukemic activity against mouse P388 cells allografted in female CDF1 mouse assessed as change in body weight at 25 mg/kg, ip using hydroxypropylcellulose suspension total 9 daily doses started 24 hrs after tumor inoculation; assay type: functional; settings: route intraperitoneal; procedure, shortened: as §8
P388 [30] = experiment: Antileukemic activity against mouse P388 cells allografted in female CDF1 mouse assessed as tumor growth inhibition at 200 mg/kg, ip using hydroxypropylcellulose suspension total 9 daily doses started 24 hrs after tumor inoculation; assay type: functional; settings: route intraperitoneal; procedure, shortened: as §7

| SMILES | Activity (Mus musculus [1]) | Activity (Mus musculus [2]) | Activity (P388 [3]) | Activity (P388 [4]) | Activity (P388 [5]) | T/C (P388 [6]) | T/C (P388 [7]) | T/C (P388 [8]) | further results |
| --- | --- | --- | --- | --- | --- | --- | --- | --- | --- |
| CCCCc1ccc(-n2c(C)c(COC(=O)NC)c(COC(=O)NC)c2C)cc1 | Non-toxic | Non-toxic | -4.9 g | -4.1 g | -3.1 g | 65% | 152% | 190% | – |
| CNC(=O)OCc1c(COC(=O)NC)c(C)n(-c2ccc(Br)cc2)c1C | Non-toxic | Non-toxic | -4.9 g | -3.9 g | -2 g | 88% | 142% | 152% | – |
| CNC(=O)OCc1c(COC(=O)NC)c(C)n(-c2ccc(OC)cc2)c1C | Non-toxic | Non-toxic | -0.5 g | -2.4 g | -2.6 g | 171% | 142% | 152% | Activity (Mus musculus [9]): Non-toxic |
| CCOc1ccc(-n2c(C)c(COC(=O)NC)c(COC(=O)NC)c2C)cc1 | Non-toxic | Non-toxic | -3.8 g | -3.4 g | -3 g | 90% | 150% | 152% | – |
| CNC(=O)OCc1c(COC(=O)NC)c(C)n(-c2ccc3c(c2)OCO3)c1C | Non-toxic | Non-toxic | -3.4 g | -1.6 g | -1.1 g | <50% | 146% | 132% | – |
| CNC(=O)OCc1c(COC(=O)NC)c(C)n(-c2ccc(C)cc2)c1C | Non-toxic | Non-toxic | -2.6 g | -2.3 g | -2.5 g | 133% | 136% | 142% | Activity (Mus musculus [9]): Non-toxic |
| CNC(=O)OCc1c(COC(=O)NC)c(C)n(-c2ccc(F)cc2)c1C | Non-toxic | Non-toxic | -2.6 g | -2.1 g | -2.6 g | 133% | 155% | 142% | Activity (Mus musculus [9]): Non-toxic |
| CNC(=O)OCc1c(COC(=O)NC)c(C)n(-c2ccc(Cl)cc2)c1C | – | – | – | – | – | – | – | – | T/C (P388 [10]): 80%; T/C (P388 [11]): 142%; T/C (P388 [12]): 145%; Activity (Mus musculus [13]): Non-toxic; Activity (Mus musculus [14]): Non-toxic; Activity (P388 [15]): -2.9 g; Activity (P388 [16]): -3.8 g; Activity (P388 [17]): -1.3 g |
| CNC(=O)OCc1c(COC(=O)NC)c(C)n(-c2ccc(Cl)c(Cl)c2)c1C | – | – | – | – | – | – | – | – | T/C (P388 [10]): 84%; T/C (P388 [11]): 148%; T/C (P388 [12]): 160%; Activity (Mus musculus [18]): Non-toxic; Activity (Mus musculus [13]): Non-toxic; Activity (Mus musculus [14]): Non-toxic; Activity (P388 [15]): -2.6 g; Activity (P388 [16]): -2.9 g; Activity (P388 [17]): -1.5 g |
| COc1ccc(-n2c(C)c(COC(C)=O)c(COC(C)=O)c2C)cc1 | Non-toxic | Non-toxic | -3.2 g | -3.8 g | -1.6 g | 75% | 95% | 157% | – |
| CNC(=O)OCc1c(COC(=O)NC)c(C)n(-c2ccccc2)c1C | Non-toxic | – | – | -1.7 g | -1.3 g | – | 148% | 145% | T/C (P388 [19]): <50%; T/C (P388 [20]): <50%; T/C (P388 [21]): 127%; Activity (P388 [22]): -2.1 g; Activity (Mus musculus [23]): Toxic; Activity (Mus musculus [24]): Non-toxic; Activity (Mus musculus [25]): Non-toxic; Activity (P388 [26]): -1.5 g; Activity (P388 [27]): -2.1 g; Activity (P388 [28]): -2 g; Activity (P388 [29]): -1.6 g; T/C (P388 [30]): <50% |
